The full list was thinned out, with hits kept by preference.
D1 allo mod – D1 CRE-luciferase signal change, two-sided – cell-based, HEK293 D1, dopamine EC30, D1 allosteric modulator project, primary screen | B-score at 10 µM | AID 641, 2007 | 5.9% of 58,000 active | dopamine EC30 potentiation; actives deviate in either direction | D(1A) dopamine receptor (Homo sapiens), P21728;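 active = luminescence count or its row- and column-corrected plate score outside the 99.7% band of the plate's sample wells, on either side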
Target sequence (P21728 whole entry, looked up): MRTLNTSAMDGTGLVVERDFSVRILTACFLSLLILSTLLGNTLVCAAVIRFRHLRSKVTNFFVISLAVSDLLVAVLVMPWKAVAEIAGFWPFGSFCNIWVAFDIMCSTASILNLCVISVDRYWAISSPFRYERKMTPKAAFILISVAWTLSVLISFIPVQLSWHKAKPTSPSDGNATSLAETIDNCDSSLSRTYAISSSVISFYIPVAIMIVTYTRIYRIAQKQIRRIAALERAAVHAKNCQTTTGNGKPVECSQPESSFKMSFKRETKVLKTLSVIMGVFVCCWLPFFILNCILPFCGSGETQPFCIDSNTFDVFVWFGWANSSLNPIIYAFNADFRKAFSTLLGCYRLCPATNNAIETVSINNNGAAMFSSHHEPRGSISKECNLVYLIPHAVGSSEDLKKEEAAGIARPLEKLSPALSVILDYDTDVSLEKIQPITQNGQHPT
AP ELISA ortho – alternative complement pathway inhibitors, primary screen, biochemical, ELISA, human serum, orthogonally pooled compounds; LPS-coated ELISA, C3 deposition; tested in compound mixtures; inhibition, % at 5 µM; 0.08% of 62,000 active; AID 1235, 2008;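 active = inhibition above 30% in each of the two pooled mixtures holding the compound, so the lower value exceeds 30%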;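 note: 0% = serum in Mg-EGTA without compound and 100% = EDTA serum blank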
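Test system: human serum alternative complement pathway, C3 deposition on LPS-coated wells; also added: Plate-bound LPS; doses: 5 µM per compound in ten-compound mixtures; schedule: 1 h at 37 °C; detection: Anti-C3 ELISA, OD 450 nm; evaluation: percent inhibition of C3 deposition onto LPS; repeats: two pool placements per compound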
hDAT+cocaine – changed hDAT dopamine uptake under cocaine IC80, either direction, primary screen, cocaine antagonist project, cell-based, LLC-PK1 hDAT, [14C]-dopamine uptake, MLSMR; B-score at 10 µM; AID 449768, 2010; LLC-PK1 hDAT cells, [14C]-dopamine uptake with cocaine IC80; actives deviate in either direction; 1.3% of 110,000 active; Sodium-dependent dopamine transporter (Homo sapiens), Q01959;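 active = Z score or B-score, a plate-position-corrected score, falls beyond the plate's 99.7% confidence bounds, in either direction; inactive = both scores lie inside the 99.7% bounds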;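 note: scored against the spread of the other compound wells on the same plate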
MMP-13 inhibitor – human MMP13 inhibitors, primary screen, biochemical, FRET peptide cleavage; Collagenase 3 (Homo sapiens), P45452; MMP-13 fTHP FRET cleavage, Mca fluorescence; inhibition, % at 4 µM; 0.07% of 65,000 active; AID 570, 2006;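 active = inhibition above the mean of compound-free control plate wells plus 3 SD, cut at about 14% in these data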;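 note: 0% = DMSO wells and 100% = wells with reference MMP-13 inhibitor after basal subtraction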
Candida biofilm – clotrimazole potentiators killing Candida biofilms, primary screen, with clotrimazole, Alamar Blue; inhibition, % at 6 µM; 0.14% of 85,000 active; C. albicans biofilm + clotrimazole; AID 834, 2007;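 active = inhibition above 20%; inactive = inhibition below 20%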;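 note: preformed 24 hr biofilms exposed to compound for 48 hr; 0% = biofilm without compound and 100% = blank killed by clotrimazole plus chlorhexidine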
D1 mod confirm – D1 receptor positive allosteric modulators, retest, confirmation, cell-based, HEK293 D1, CRE-luciferase, duplicate; shares compounds with D1 allo mod; dopamine EC30 potentiation; hits give high values; luminescence at 10 µM; 88% of 2,200 active;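 active = luminescence in either of two replicates above the same-plate mean plus 3 SD of the low-dose dopamine control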
D1 no dopamine – D1 receptor agonism without dopamine, confirmation, mechanism study for D1 allosteric modulator project, cell-based, HEK293 D1, CRE-luciferase, secondary assay 1 | shares compounds with D1 allo mod | luminescence, no dopamine; hits give high values | luminescence at 10 µM | 0.8% of 1,900 active; in the data active = luminescence above about 3900
Isoprot counter – alters isoproterenol CRE-luciferase response in HEK293 cells; luminescence at 10 µM; HEK293 D1 CRE-luciferase, isoproterenol EC30 counter-screen; hits give high values; 63% of 2,200 active; shares compounds with D1 allo mod;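 active = luminescence in either replicate above plate mean of wells with a partly effective reference agonist dose plus 3 SD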;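 note: isoproterenol raises cAMP through native beta-adrenoceptor Gs so signal bypasses D1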
* = called active by the depositor; . = not tested or not shown.

SMILES | D1 allo mod | AP ELISA ortho | hDAT+cocaine | MMP-13 inhibitor | Candida biofilm | D1 mod confirm | D1 no dopamine | Isoprot counter
O=C1C(=O)c2ccc(-c3ccccc3)cc2-c2ccccc21 | . | . | 0.022 | . | 6 | . | . | .
CCOC(=O)c1c(C)c(C(=O)Nc2ccccc2)c(C)n1CC | 1.1 | 6 | . | -4 | -6 | . | . | .
O=C(C1CCCCN1S(=O)(=O)c1ccccc1)N1CCN(C(c2ccccc2)c2ccccc2)CC1 (stereo unspecified) | . | . | 0.16 | . | -1 | . | . | .
CN=C1SC(CC(=O)Nc2sc(C)c(C)c2C(=O)OC)C(=O)N1C (stereo unspecified) | 3.4* | 6 | -0.13 | -13 | 6 | 8820* | 1856 | 3312*
Clc1cccc(Cl)c1CO/N=C/c1c(-c2ccccc2)nc2n1CCS2 | . | . | 0.1 | . | . | . | . | .
CCOC(=O)NCCc1ccc(OC)cc1 | 3.8* | 9 | -0.68 | 4 | -6 | 8468* | 1752 | 2664
Cc1cc(C)nc(N2CCCC(C(=O)Nc3nnc(C(C)C)s3)C2)n1 (stereo unspecified) | . | . | 0.31 | . | 7 | . | . | .
COCc1cc(C)nc2sc(C(=O)N3CCN(c4ccccc4)CC3)c(N)c12 | 4.6* | 0 | 1.2 | -2 | -3 | 8080* | 1512 | 2904
Cn1cccc1Cc1nnc(SCC(=O)Nc2ccccc2F)n1CCc1ccccc1 | 0.37 | 19 | 0.025 | 4 | 14 | . | . | .
CCn1c(Sc2nc(C)nc3scc(-c4cccs4)c23)n[nH]c1=O | 8.1* | -8 | 3 | 8 | 6 | 15492* | 1856 | 3552*
CSc1nc(-c2ccco2)nn1S(=O)(=O)c1ccccc1 | 6.6* | -11 | 0.46 | 2 | 4 | 19196* | 1648 | 4776*
CCO[C@@H]1OC(C(=O)N2CCN(Cc3ccc4c(c3)OCO4)CC2)=C[C@H](c2csc3ccccc23)[C@H]1CCCO | . | . | 0.89 | . | . | . | . | .
COc1ccc(C)cc1-n1nnnc1SCc1cc(=O)n2cc(C)ccc2n1 | . | 3 | 0.062 | -6 | 10 | . | . | .
COc1cccc(/C=N/n2c(SC)nnc2-c2ccccc2)c1OC | 6* | 15 | -0.046 | -10 | -3 | 8100* | 1656 | 4984*
CCCc1[nH]nc2c1C(c1ccc(OC)cc1OC)C(C#N)=C(N)O2 (stereo unspecified) | 7.7* | 32 | 2 | -5 | . | 14308* | 1416 | 4880*
CCC(Sc1nc(=O)cc(N)n1-c1ccccc1)C(=O)Nc1cc(C)on1 (stereo unspecified) | -0.64 | 2 | 0.024 | 6 | 9 | . | . | .
Cn1c(Cc2cccs2)nnc1SCC(=O)N1CCCc2ccccc21 | . | . | -0.23 | . | 5 | . | . | .
COC(=O)CSc1nc2sc3c(c2c(=O)n1C1CCCCC1)CCN(C)C3 | 15* | 8 | . | -56 | 9 | 21932* | 1592 | 4432*
O=C(CCC(=O)OCc1ccc(C(=O)Oc2ccccc2)cc1)Nc1cccc2ccccc12 | . | . | -0.23 | . | . | . | . | .
COc1cccc(NC(=O)N(C2CCCCC2)C(C)c2cccs2)c1 (stereo unspecified) | . | . | 0.52 | . | 3 | . | . | .
O=C(Cn1nnc(-c2ccccc2Cl)n1)NCc1ccc2c(c1)OCO2 | . | . | -0.73 | . | 1 | . | . | .
CCOC(=O)CSc1nnc(-c2ccco2)n1-c1ccccc1 | 0.59 | 7 | -0.47 | 10 | 7 | . | . | .
N#Cc1ccccc1Cn1c(=O)n(Cc2ccc(C(=O)NCc3ccco3)cc2)c(=O)c2ccccc21 | 4.4* | 8 | 0.18 | -1 | 4 | 18988* | 1796 | 7356*
Cc1nc(-c2cccc(NS(C)(=O)=O)c2)cs1 | . | . | . | . | 0 | . | . | .
COc1cc2c(cc1OC)CN(S(=O)(=O)c1ccc3c(c1)OCCO3)CC2 | 5.3* | -9 | 0.21 | -3 | 8 | 15328* | 1404 | 3488*
SMILES | D1 allo mod | AP ELISA ortho | hDAT+cocaine | MMP-13 inhibitor | Candida biofilm | D1 mod confirm | D1 no dopamine | Isoprot counter
CC(C)Oc1ccc(C(=O)N(CN2CCCC2=O)c2ccc(F)cc2)cc1 | 4.5* | 5 | 1.7 | -4 | 7 | 7800 | 1532 | 2588
CCOc1nc(C)ccc1-c1noc(-c2ccccn2)n1 | 8* | 15 | 0.066 | -6 | -1 | 16720* | 1708 | 4016*
Cc1nc2ccc(CCO)cc2s1 | 6.4* | 9 | 0.27 | -1 | 11 | 7448* | 1588 | 3192
Cc1ccc(C2CC(c3ccco3)n3ncnc3N2)cc1 (stereo unspecified) | . | 10 | -0.073 | . | . | . | . | .
NC(=O)NC(=O)Nc1ccccc1Cl | 2.8* | 7 | 0.23 | 2 | 1 | 7220* | 1472 | 2560
O=C(c1cccnc1)N(Cc1ccccc1)c1ccccc1 | 6.8* | 7 | 0.47 | 0 | 5 | 15108* | 1816 | 3296*
CCOC(=O)c1c(N)c(C#N)c2n1CCCCC2 | 11* | 24 | 0.035 | -1 | 1 | 10284* | 1420 | 3312*
CCO[C@H]1OC(C(=O)O)=C[C@@H](c2ccccc2)[C@@H]1CCCO | . | . | -0.65 | . | . | . | . | .
CC(NC(=O)c1ccccc1NC(=O)CSc1nnnn1C)c1ccccc1 (stereo unspecified) | . | . | 0.21 | . | 1 | . | . | .
Cc1ccccc1CSc1nccn1-c1ccccc1 | . | . | 0.83 | . | . | . | . | .
CCCCCn1c(SCC(=O)OC)nc2c1c(=O)[nH]c(=O)n2C | 4.2* | 17 | -1 | -1 | 5 | 14176* | 1660 | 2844
Nc1c(Cl)cc(-c2csc(N3CCCC3c3nc4cc(Cl)c(N5CCCCC5)cc4n3CCCO)n2)cc1Cl (stereo unspecified) | . | . | 1 | . | . | . | . | .
CCC1(C)Cc2c(C#N)c(N)sc(=S)c2CO1 (stereo unspecified) | 20* | . | 0.86 | -4 | 6 | 18368* | 1660 | 3980*
Cc1ccc(Cl)cc1NC(=O)N[C@@H](C)C(=O)O | . | . | -6.4e-05 | . | . | . | . | .
COCCn1c(SCCCc2ccccc2)nc2c1c(=O)[nH]c(=O)n2C | 1.8 | 8 | -0.03 | -3 | 3 | . | . | .
CCOC(=O)c1oc2cccc(O)c2c1CN1CCOCC1 | 5.8* | 5 | 0.004 | 2 | 8 | 7884* | 1544 | 2932
CCOC(=O)c1c(NC(=O)CSc2nnc(-c3cccnc3)o2)sc(C(C)=O)c1C | 4* | 6 | 0.29 | 4 | 1 | 6332* | 1464 | 3396*
CCOC(=O)Nc1sc(C)nc1-c1ccccc1 | 3.7* | 12 | -0.31 | 0 | 4 | 5108 | 1368 | 2840
Cc1ccc(CN2C(=O)[C@H]3Cc4c([nH]c5ccccc45)C(C)(C)N3C2=O)cc1 | . | . | 0.59 | . | . | . | . | .
